From ChEMBL document CHEMBL3745600, “2-Amino-thiophene derivatives present antileishmanial activity mediated by apoptosis and immunomodulation in vitro” (Eur J Med Chem, 2015)
Active and inactive are the calls of the source. No cut-off for these calls is given here.

Columns and labels:
Leishmania amazonensis [1] = assay: Antileishmanial activity against promastigotes of Leishmania amazonensis IFLA/BR/67/PH8 assessed as induction of necrosis using Annexin-V-FITC/PI staining at IC50 after 4 hrs by flow cytometry (reference value: 2.6%); assay type: functional
Leishmania amazonensis [2] = assay: Antileishmanial activity against axenic amastigotes of Leishmania amazonensis IFLA/BR/67/PH8 infected in Swiss mouse peritoneal macrophages assessed as reduction of survival rate after 24 hrs by light microscopy analysis; assay type: functional, organism-based
Outline: (§1)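 Peritoneal macrophages were plated on glass coverslips at 1 x 10^6 cells/mL in supplemented RPMI 1640 and allowed to adhere for 2 h at 34°C, 5% CO₂. They were infected for 3 h with stationary-phase promastigotes at 10 parasites per macrophage, washed with PBS, then exposed to compound for 24 or 72 h. Coverslips were fixed and Panoptic-stained, and 300 macrophages per coverslip were counted by light microscopy. EC50 was derived by probit regression.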

[3] = test system: Peritoneal macrophage cell; assay: Immunomodulatory activity in Swiss mouse peritoneal macrophages infected with promastigotes form of Leishmania amazonensis IFLA/BR/67/PH8 assessed as increase of TNFalpha production at 6.25 to 25 uM after 72 hrs by sandwich ELISA; assay type: functional, cell-based
Outline: (§2)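 Supernatants came from infected macrophages treated for 72 h at 37°C, 5% CO₂. TNF-α, IL-12 and IL-10 were measured by sandwich ELISA at 450 nm against murine recombinant cytokine standards. NO was estimated as nitrite by the Griess reaction at 540 nm against a sodium nitrite standard. LPS (10 mg/L) served as positive control. Three experiments were run in triplicate.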

[4] = Ratio of compound CC50 to meglumine antimoniate CC50 for Swiss mouse peritoneal macrophages; assay type: ADME, cell-based, Peritoneal macrophage cell
Leishmania amazonensis [5] = assay: Antileishmanial activity against promastigotes of Leishmania amazonensis IFLA/BR/67/PH8 assessed as viable cells using Annexin-V staining at 4 times IC50 after 4 hrs by flow cytometry (reference value: 77%); assay type: functional
Leishmania amazonensis [6] = assay: Antileishmanial activity against promastigotes of Leishmania amazonensis IFLA/BR/67/PH8 assessed as induction of necrosis using Annexin-V-FITC/PI staining at 4 times IC50 after 4 hrs by flow cytometry (reference value: 2.6%); assay type: functional
Leishmania amazonensis [7] = assay: Antileishmanial activity against axenic amastigotes of Leishmania amazonensis IFLA/BR/67/PH8 after 24 hrs by MTT assay; conditions: IFLA/BR/67/PH8, 24 h
Leishmania amazonensis [8] = assay: Antileishmanial activity against promastigotes of Leishmania amazonensis IFLA/BR/67/PH8 assessed as induction of necrosis using Annexin-V-FITC/PI staining at 2 times IC50 after 4 hrs by flow cytometry (reference value: 2.6%); assay type: functional
Leishmania amazonensis [9] = assay: Antileishmanial activity against promastigotes of Leishmania amazonensis IFLA/BR/67/PH8 assessed as induction of late apoptosis using Annexin-V/PI staining at 4 times IC50 after 4 hrs by flow cytometry (reference value: 12.05%); assay type: functional
Leishmania amazonensis [10] = assay: Antileishmanial activity against promastigotes of Leishmania amazonensis IFLA/BR/67/PH8 assessed as induction of early apoptosis using Annexin-V staining at 2 times IC50 after 4 hrs by flow cytometry (reference value: 8.3%); assay type: functional
[11] = Selectivity index, ratio of CC50 for Swiss mouse peritoneal macrophages to EC50 for axenic amastigotes of Leishmania amazonensis IFLA/BR/67/PH8
Outline: (§3)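 Promastigote values came from haemocytometer counts after 72 h at 25°C. Axenic amastigote values came from MTT readings after 24 h at 32°C, using amastigotes differentiated at pH 4.6. All 50% values were obtained by probit regression.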

Leishmania amazonensis [12] = assay: Antileishmanial activity against promastigotes of Leishmania amazonensis IFLA/BR/67/PH8 assessed as induction of late apoptosis using Annexin-V/PI staining at 2 times IC50 after 4 hrs by flow cytometry (reference value: 12.05%); assay type: functional
Leishmania amazonensis [13] = assay: Antileishmanial activity against promastigotes of Leishmania amazonensis IFLA/BR/67/PH8 assessed as induction of early apoptosis using Annexin-V staining at 4 times IC50 after 4 hrs by flow cytometry (reference value: 8.3%); assay type: functional
Leishmania amazonensis [14] = assay: Antileishmanial activity against promastigotes of Leishmania amazonensis IFLA/BR/67/PH8 after 72 hrs by Neubauer haemocytometer counting; conditions: IFLA/BR/67/PH8, 72 h
[15] = Selectivity index, ratio of HC50 for human RBC to IC50 for promastigotes of Leishmania amazonensis IFLA/BR/67/PH8; outline: as §3
[16] = Toxicity in human RBC assessed as induction of hemolytic activity after 1 hr by spectrometer analysis; assay type: cell-based, Erythrocyte; conditions: red blood cells (RBC)
Outline: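 A 5% suspension of human erythrocytes in PBS was mixed 4:1 with serial compound dilutions and incubated 1 h at 37°C. The reaction was stopped with PBS (pH 7.2) and spun 10 min at 1000 x g, and supernatant absorbance was read at 540 nm. Haemolysis was expressed relative to a drug-free blank and to water-induced total lysis. HC50 was obtained by probit regression.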

[17] = test system: Peritoneal macrophage cell; assay: Immunomodulatory activity in Swiss mouse peritoneal macrophages infected with promastigotes form of Leishmania amazonensis IFLA/BR/67/PH8 assessed as increase of IL-10 production at 6.25 to 25 uM after 72 hrs by sandwich ELISA; assay type: functional, cell-based; outline: as §2
[18] = Cytotoxicity against Swiss mouse peritoneal macrophages after 24 hrs by MTT assay; assay type: cell-based, Peritoneal macrophage cell
Outline: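 Macrophages were collected from Swiss mice 5 days after thioglycollate (3%) elicitation. About 1 x 10^6 cells per well were incubated in RPMI 1640 with 10% heat-inactivated FBS and compound for 24 h at 37°C, 5% CO₂. MTT was added for 4 h, followed by 10% SDS, and absorbance was read at 540 nm. CC50 was obtained by probit regression.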

[19] = Selectivity index, ratio of CC50 for Swiss mouse peritoneal macrophages to IC50 for promastigotes of Leishmania amazonensis IFLA/BR/67/PH8; assay type: functional; outline: as §3
Leishmania amazonensis [20] = assay: Antileishmanial activity against promastigotes of Leishmania amazonensis IFLA/BR/67/PH8 assessed as induction of early apoptosis using Annexin-V staining at IC50 after 4 hrs by flow cytometry (reference value: 8.3%); assay type: functional
Leishmania amazonensis [21] = assay: Antileishmanial activity against promastigotes of Leishmania amazonensis IFLA/BR/67/PH8 assessed as induction of DNA fragmentation at 1 to 4 times IC50 after 24 hrs by agarose gel electrophoresis; assay type: functional, organism-based
Outline: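 Genomic DNA was extracted with phenol/chloroform and run on agarose with GelRed (1:500) for 1 h at […]. Fragmentation was viewed under UV as a qualitative read-out.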

Leishmania amazonensis [22] = assay: Antileishmanial activity against promastigotes of Leishmania amazonensis IFLA/BR/67/PH8 assessed as viable cells using Annexin-V staining at IC50 after 4 hrs by flow cytometry (reference value: 77%); assay type: functional
[23] = test system: Peritoneal macrophage cell; assay: Immunomodulatory activity in Swiss mouse peritoneal macrophages infected with promastigotes form of Leishmania amazonensis IFLA/BR/67/PH8 assessed as increase of IL-12 production at 6.25 to 25 uM after 72 hrs by sandwich ELISA; assay type: functional, cell-based; outline: as §2
[24] = Ratio of compound HC50 to meglumine antimoniate HC50 for human RBC; assay type: ADME, cell-based; conditions: erythrocyte
Leishmania amazonensis [25] = assay: Antileishmanial activity against axenic amastigotes of Leishmania amazonensis IFLA/BR/67/PH8 infected in Swiss mouse peritoneal macrophages assessed as reduction of survival rate after 72 hrs by light microscopy analysis; assay type: functional, organism-based; outline: as §1
Leishmania amazonensis [26] = assay: Antileishmanial activity against promastigotes of Leishmania amazonensis IFLA/BR/67/PH8 assessed as induction of late apoptosis using Annexin-V/PI staining at IC50 after 4 hrs by flow cytometry (reference value: 12.05%); assay type: functional
[27] = Selectivity index, ratio of HC50 for human RBC to IC50 for axenic amastigotes of Leishmania amazonensis IFLA/BR/67/PH8; outline: as §3

For `N#Cc1c(/N=C/c2cc3cc(Br)ccc3[nH]2)sc2c1CCCC2`, the Activity (Leishmania amazonensis [1]) was 3.5%, the Activity (Leishmania amazonensis [2]) was “Dose-dependent effect” and the Activity [3] was “Active”. It also gave a selectivity ratio [4] of 840, an Activity (Leishmania amazonensis [5]) of 15.8% and an Activity (Leishmania amazonensis [6]) of 51.9%. For the same compound, the EC50 (Leishmania amazonensis [7]) was 18.5 µM, the Activity (Leishmania amazonensis [8]) was 21.7% and the Activity (Leishmania amazonensis [9]) was 27.2%. For the same compound, the Activity (Leishmania amazonensis [10]) was 5.2%, the “Ratio CC50/EC50” value [11] was 6.12 and the Activity (Leishmania amazonensis [12]) was 28.5%. The Activity (Leishmania amazonensis [13]) was 5.03%, the IC50 (Leishmania amazonensis [14]) was 3.37 µM and the Selectivity Index [15] was over 237. For the same compound, the HC50 at 1 h [16] was over 800 µM, the Activity [17] was “inactive” and the CC50 at 24 h [18] was 113 µM. For the same compound, the “Ratio CC50/IC50” value [19] was 33.6, the Activity (Leishmania amazonensis [20]) was 7.1% and the Activity (Leishmania amazonensis [21]) was “Active”. The Activity (Leishmania amazonensis [22]) was 76.7%, the Activity [23] was “Active” and the Ratio [24] was over 14800. For the same compound, the Activity (Leishmania amazonensis [25]) was “Dose-dependent effect”, the Activity (Leishmania amazonensis [26]) was 12.5% and the Selectivity Index [27] was over 43.2.
